Assay [1] can be described thus: nonspecific flux increase, KCNQ1-free cells – parental CHO cells, counter-screen for KCNQ1 potentiator project (AID 493006;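 active means duplicate-averaged activation above buffer control mean plus 5 SD of those controls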;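 on activation: fluorescence ratio of max minus min over baseline after K+ and Tl+ depolarization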). As to conditions: parental CHO-K1 cells, FluxOR thallium flux, at 10 µM; stronger effect = higher value. Summed up:
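Material: untransfected host CHO-K1 cells with FluxOR thallium dye. Timing: overnight 37 °C plating, 90 min RT dye, 20 min compound. Detection: kinetic FluxOR fluorescence, 10 s baseline, 110 s after stimulus. Read-out basis: max-minus-min fluorescence over baseline, percent of buffer-to-R-L3 span. Replicates: duplicate wells per compound, percent values averaged.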
Background: Counterscreens check selectivity or assay interference.

Assay [2] deals with Potassium voltage-gated channel subfamily KQT member 1 (Homo sapiens) (UniProt P51787). As to the kind of experiment: enhancement of KCNQ1 channel thallium flux – FluxOR thallium flux, CHO cells, duplicates, confirmation (AID 493007;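 active means potentiation averaged over duplicate wells exceeding buffer-only control mean by more than 3 SD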;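 on outcome: cells depolarized by a potassium plus thallium sulfate stimulus after compound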). As to conditions: KCNQ1 cell line, FluxOR thallium flux fluorescence, at 10 µM; stronger effect = higher value, % of reference activator effect, buffer zero. Summed up: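 Test system – KCNQ1-expressing CHO cell line · Incubation – FluxOR dye loading 90 min, compound exposure 20 min, room temperature · Detection – FluxOR Tl+ flux fluorescence, 10 s baseline plus 110 s recording · Controls – buffer-only wells as 0% and R-L3 activator as 100%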

The target of assay [3] is Potassium voltage-gated channel subfamily KQT member 2 (Rattus norvegicus) (UniProt O88943). The assay can be described thus: KCNQ2 thallium flux enhancement – KCNQ2-CHO-K1 cells, selectivity assay for KCNQ1 potentiator project (AID 493009;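 active means mean duplicate potentiation above the buffer control mean plus 5 SD of buffer wells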;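 further: assay conditions were tuned for KCNQ1 rather than KCNQ2 modulators; signal is max minus min fluorescence divided by baseline after thallium stimulus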). As to conditions: FluxOR thallium flux fluorescence, at 10 µM; stronger effect = higher value, scaled: buffer 0, activator control 100.
Assay [4] deals with Potassium voltage-gated channel subfamily KQT member 1 (Homo sapiens) (UniProt P51787). As to the kind of experiment: KCNQ1 activators by electrophysiology – IonWorks patch clamp, KCNQ1-CHO cells, orthogonal assay for KCNQ1 potentiator project, confirmation (AID 493184). The conditions noted are these: automated patch clamp current, at 10 µM; stronger effect = higher value. Summed up: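 Read-out: Percent current increase versus pre-compound level | Assay system: CHO cells carrying KCNQ1 | Measured by: Automated perforated-patch electrophysiology | Medium: External bath solution at pH 7.4 | Dosing: One dose, 10 µM final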
On the technique in general: Patch clamp records ionic current or voltage across a cell membrane.

Active and inactive are the calls of the source.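 How the source made its calls, unless noted: active means current rise at least 3 SD above the untreated control mean in each of two repeat wells; inactive means the rest.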

These results are taken from PubChem BioAssay.

Potassium voltage-gated channel subfamily KQT member 2 (Rattus norvegicus), sequence (O88943 whole entry, looked up): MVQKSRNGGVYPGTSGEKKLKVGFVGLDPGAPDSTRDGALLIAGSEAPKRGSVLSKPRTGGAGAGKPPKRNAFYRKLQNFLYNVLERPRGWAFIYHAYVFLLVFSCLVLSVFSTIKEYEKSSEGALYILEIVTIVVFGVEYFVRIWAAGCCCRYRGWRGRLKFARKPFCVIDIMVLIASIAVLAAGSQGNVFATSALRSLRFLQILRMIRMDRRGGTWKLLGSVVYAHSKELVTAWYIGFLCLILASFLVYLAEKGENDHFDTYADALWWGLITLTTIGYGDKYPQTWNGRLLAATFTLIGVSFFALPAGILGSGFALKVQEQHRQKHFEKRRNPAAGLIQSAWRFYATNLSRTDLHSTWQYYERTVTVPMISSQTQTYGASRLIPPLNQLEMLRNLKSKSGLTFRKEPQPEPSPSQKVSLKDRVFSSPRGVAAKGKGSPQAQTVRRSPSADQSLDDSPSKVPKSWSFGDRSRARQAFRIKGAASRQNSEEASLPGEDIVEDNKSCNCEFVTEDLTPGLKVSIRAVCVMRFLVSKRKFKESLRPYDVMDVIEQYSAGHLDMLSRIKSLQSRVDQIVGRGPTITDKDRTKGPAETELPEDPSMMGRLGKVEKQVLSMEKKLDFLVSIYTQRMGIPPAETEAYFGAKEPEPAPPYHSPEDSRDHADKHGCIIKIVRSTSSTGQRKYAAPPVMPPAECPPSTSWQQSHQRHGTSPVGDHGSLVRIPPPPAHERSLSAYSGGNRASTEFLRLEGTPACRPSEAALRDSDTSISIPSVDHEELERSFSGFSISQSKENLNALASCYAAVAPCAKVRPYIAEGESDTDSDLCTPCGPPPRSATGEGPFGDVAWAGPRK
Potassium voltage-gated channel subfamily KQT member 1 (Homo sapiens), sequence (P51787 whole entry, looked up): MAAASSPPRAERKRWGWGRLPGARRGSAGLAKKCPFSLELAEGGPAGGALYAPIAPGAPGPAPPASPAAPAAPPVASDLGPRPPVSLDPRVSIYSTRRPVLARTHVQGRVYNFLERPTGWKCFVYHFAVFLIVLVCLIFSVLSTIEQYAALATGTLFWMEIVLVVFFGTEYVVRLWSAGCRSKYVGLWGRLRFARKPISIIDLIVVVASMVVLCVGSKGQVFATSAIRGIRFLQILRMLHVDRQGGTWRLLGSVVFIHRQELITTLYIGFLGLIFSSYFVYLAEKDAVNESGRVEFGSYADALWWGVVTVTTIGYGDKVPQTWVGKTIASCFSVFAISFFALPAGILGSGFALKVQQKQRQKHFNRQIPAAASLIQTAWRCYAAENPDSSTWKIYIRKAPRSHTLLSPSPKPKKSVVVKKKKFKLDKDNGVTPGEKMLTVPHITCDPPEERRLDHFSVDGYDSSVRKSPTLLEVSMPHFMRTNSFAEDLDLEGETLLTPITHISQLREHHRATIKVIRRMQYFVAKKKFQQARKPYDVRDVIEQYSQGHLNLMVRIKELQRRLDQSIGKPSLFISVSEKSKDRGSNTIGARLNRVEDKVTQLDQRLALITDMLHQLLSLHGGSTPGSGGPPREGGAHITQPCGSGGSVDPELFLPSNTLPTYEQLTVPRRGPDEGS

Turning to `CCOC(=O)C1CCCN(C(=O)C2CCN(S(=O)(=O)c3ccc4ccccc4c3)CC2)C1` (stereo not given), the outcome in assay [1], in assay [2], in assay [3] and in assay [4] was inactive.
For `COc1ccc(C2C(C(=O)c3ccccc3)=C(C)Nc3nc4ccccc4n32)cc1OC` (stereo not given), the outcome in assay [1], in assay [2], in assay [3] and in assay [4] was inactive.
For `COc1ccc(C(=O)N2CCC(n3nccc3NC(=O)C3CCOC3)CC2)cc1` (stereo not given), the outcome in assay [1], in assay [2], in assay [3] and in assay [4] was inactive.
With `Cc1ccnc(NC(=S)NC(=O)c2cncc(Br)c2)c1`, the outcome in assay [1], in assay [2], in assay [3] and in assay [4] was inactive.
On to `O=C(NC(=S)Nc1ccc(N2CCCCC2)c(Cl)c1)c1cccs1`, for which the activation in assay [1] is 138% (active). The potentiation was 120% (active) in assay [2] and 232% (active) in assay [3]. The outcome in assay [4] was inactive.
With `CCOc1ccc(-c2noc(CCC(=O)NC3CCCC3)n2)cc1OC`, the result in assay [1], in assay [2], in assay [3] and in assay [4] was inactive.
In the case of `CC(C)CSc1n[nH]c(=S)s1`, the outcome in assay [1], in assay [2] and in assay [4] was inactive. Moreover, the potentiation in assay [3] is 145% (active).
As to `Cc1cc(C)c(S(=O)(=O)Nc2cccc3nsnc23)c(C)c1`, the outcome in assay [1], in assay [2], in assay [3] and in assay [4] was inactive.
For `OC(c1ccccc1)c1cccnc1` (stereo not given), the activation in assay [1] was 146% (active). Moreover, the potentiation in assay [2] is 22% (active); in assay [3] it was 155% (active). Further, in assay [4], the result was inactive.
For the molecule `CCCCC/C=N\NC(=O)Cc1ccc([N+](=O)[O-])cc1`, the outcome in assay [1], in assay [2], in assay [3] and in assay [4] was inactive.
As for `O=C(NC(=S)Nc1nc2ccccc2s1)c1cccs1`, the activation in assay [1] is 400% (active). For the same molecule, the results for the potentiation in assay [2] and in assay [3] were 180% (active) and 389% (active), respectively. Also, in assay [4], the outcome was inactive.
Regarding `O=C(NC(=S)NC1CCCCC1)c1ccc(Cl)cc1`, in assay [1], the activation is 202% (active). Also, the values for the potentiation in assay [2] and in assay [3] were 262% (active) and 390% (active), respectively. The result in assay [4] was inactive.
As for `O=C(NC(=S)Nc1ccccc1Cl)c1csnn1`, the activation in assay [1] is 450% (active). Further, the potentiation in assay [2] is 174% (active); in assay [3], 510% (active). Further, in assay [4], the outcome was inactive.
As for `CCOC(=O)c1c(NS(=O)(=O)c2cccc(OC)c2)sc2c1CCC2`, the result in assay [1], in assay [3] and in assay [4] was inactive. The potentiation in assay [2] is 59% (active).
For the molecule `Cc1cccc(C(=O)NC(=S)NNC(=O)COc2ccc(Cl)cc2)c1`, the activation in assay [1] is 140% (active). The potentiation in assay [2] is 52% (active); in assay [3] it was 186% (active). Further, the outcome in assay [4] was inactive.
With `C=CCn1c(SCN2C(=O)c3ccccc3C2=O)nc2ccc(Cl)cc2c1=O`, the activation in assay [1] was 152% (active). Moreover, the outcome in assay [2], in assay [3] and in assay [4] was inactive.
With `O=C(NC(=S)N1CCc2ccccc21)c1ccc(Br)o1`, in assay [1], the activation is 400% (active). For the same molecule, the potentiation in assay [2] was 124% (active); in assay [3], 440% (active). The result in assay [4] was inactive.
As to `CCOc1ccc(C(=O)NC(=S)N(Cc2ccccc2)Cc2ccccc2)cc1`, the activation in assay [1] is 395% (active). Further, the potentiation in assay [2] is 296% (active); in assay [3], 522% (active). Also, the outcome in assay [4] was inactive.
Taken in the same sequence, the figures for `CC(/C=C1\SC(=S)N(NS(=O)(=O)c2ccc(C)cc2)C1=O)=C\c1ccccc1` were 507% (active), 424% (active), 666% (active) and “inactive”.
Regarding `O=C(NC(=S)NC1CCCc2ccccc21)c1ccco1` (stereo not given), in assay [1], the activation was 188% (active). For the same molecule, the potentiation is 122% (active) in assay [2] and 272% (active) in assay [3]. Moreover, the result in assay [4] was inactive.
Turning to `CCOc1ccc2nc(N3C(=O)/C(=C/c4ccc(Cl)cc4)NC3=S)sc2c1`, the activation in assay [1] was 283% (active). Moreover, the figures for the potentiation in assay [2] and in assay [3] were 143% (active) and 416% (active), respectively. The outcome in assay [4] was inactive.
Consider `Cn1ncc([N+](=O)[O-])c1C(=O)N/N=C/c1ccc(F)cc1`, for which the outcome in assay [1], in assay [2], in assay [3] and in assay [4] was inactive.
Regarding `CCCCNC(=O)/C(C#N)=C/c1ccc2c(c1)OCCO2`, the outcome in assay [1], in assay [3] and in assay [4] was inactive. For the same molecule, in assay [2], the potentiation is 18.5% (active).
For the molecule `O=Cc1c(F)cccc1N1CCCC1`, the outcome in assay [1], in assay [2] and in assay [4] was inactive. For the same molecule, in assay [3], the potentiation was 150% (active).
As for `Cc1ccc(NC(=S)NC(=O)c2cncc(Br)c2)cc1Cl`, the activation in assay [1] was 323% (active). Moreover, the potentiation in assay [2] is 246% (active); in assay [3], 449% (active). Also, the outcome in assay [4] was inactive.
As for `O=C(NC(=S)Nc1ccccc1)c1csnn1`, the activation in assay [1] is 588% (active). The potentiation in assay [2] was 260% (active); in assay [3], 642% (active). The result in assay [4] was inactive.
Take `CC(=O)Nc1c2c(nn1-c1ccc(C)cc1)CS(=O)(=O)C2`: the result in assay [1], in assay [2], in assay [3] and in assay [4] was inactive.
As for `CCCCCCCCCCCCN1[C@@H](CC(=O)O)c2cc(F)ccc2S1(=O)=O`, the activation in assay [1] is 230% (active). The values for the potentiation in assay [2] and in assay [3] were 76% (active) and 190% (active), respectively. Further, the result in assay [4] was inactive.
With `O=C(NC(=S)Nc1ccccc1N1CCCC1)c1ccco1`, the activation in assay [1] was 174% (active). The potentiation was 21.5% (active) in assay [2] and 174% (active) in assay [3]. Moreover, the outcome in assay [4] was inactive.
In the case of `COc1ccc2[nH]c3c(c2c1)CCNC3C1CC=C(C)CC1` (stereo not given), the outcome in assay [1], in assay [2], in assay [3] and in assay [4] was inactive.
